The values that follow come from ChEMBL document CHEMBL3861992 (Bioorg Med Chem Lett, 2016).

The structures appear in SMILES notation. pIC50: −log10 of the molar value. The source made the active and inactive calls. The calls are words filed in the database; no cut-off is given here.

In series [1] the target is Amyloid-beta precursor protein (Homo sapiens, UniProt P05067). The experiment in a line: Inhibition of amyloid beta (1 to 42 residues) (unknown origin) aggregation after 24 hrs by thioflavin T fluorescence assay.
Amyloid-beta precursor protein, sequence (P05067 whole entry, the tested form may be a part): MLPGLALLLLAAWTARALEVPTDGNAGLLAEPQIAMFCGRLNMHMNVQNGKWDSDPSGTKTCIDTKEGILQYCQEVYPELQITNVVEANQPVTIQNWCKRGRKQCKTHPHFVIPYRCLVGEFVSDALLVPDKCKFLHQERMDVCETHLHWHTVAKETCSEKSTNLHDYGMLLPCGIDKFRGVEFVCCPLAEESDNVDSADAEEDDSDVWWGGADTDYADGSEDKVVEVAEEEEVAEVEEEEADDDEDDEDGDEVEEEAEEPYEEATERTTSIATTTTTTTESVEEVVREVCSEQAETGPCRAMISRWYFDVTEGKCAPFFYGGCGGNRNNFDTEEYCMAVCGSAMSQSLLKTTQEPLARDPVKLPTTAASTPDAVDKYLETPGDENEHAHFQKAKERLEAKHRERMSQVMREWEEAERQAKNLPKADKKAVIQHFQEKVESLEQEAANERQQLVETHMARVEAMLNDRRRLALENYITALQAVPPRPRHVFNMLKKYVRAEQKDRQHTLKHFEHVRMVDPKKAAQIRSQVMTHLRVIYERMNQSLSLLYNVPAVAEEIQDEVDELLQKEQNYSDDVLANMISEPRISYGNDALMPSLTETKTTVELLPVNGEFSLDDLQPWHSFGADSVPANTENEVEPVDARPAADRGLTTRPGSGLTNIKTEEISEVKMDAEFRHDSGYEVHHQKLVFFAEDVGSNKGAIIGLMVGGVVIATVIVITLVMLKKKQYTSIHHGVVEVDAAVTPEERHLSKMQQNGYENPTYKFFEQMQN
Series [2] deals with Microtubule-associated protein tau (Homo sapiens, UniProt P10636). The experiment in a line: Inhibition of recombinant human TAU three-repeat microtubule-binding domain aggregation expressed in Escherichia coli after 16 hrs by thioflavin T fluorescence assay.
Microtubule-associated protein tau, sequence (P10636 whole entry, the tested form may be a part): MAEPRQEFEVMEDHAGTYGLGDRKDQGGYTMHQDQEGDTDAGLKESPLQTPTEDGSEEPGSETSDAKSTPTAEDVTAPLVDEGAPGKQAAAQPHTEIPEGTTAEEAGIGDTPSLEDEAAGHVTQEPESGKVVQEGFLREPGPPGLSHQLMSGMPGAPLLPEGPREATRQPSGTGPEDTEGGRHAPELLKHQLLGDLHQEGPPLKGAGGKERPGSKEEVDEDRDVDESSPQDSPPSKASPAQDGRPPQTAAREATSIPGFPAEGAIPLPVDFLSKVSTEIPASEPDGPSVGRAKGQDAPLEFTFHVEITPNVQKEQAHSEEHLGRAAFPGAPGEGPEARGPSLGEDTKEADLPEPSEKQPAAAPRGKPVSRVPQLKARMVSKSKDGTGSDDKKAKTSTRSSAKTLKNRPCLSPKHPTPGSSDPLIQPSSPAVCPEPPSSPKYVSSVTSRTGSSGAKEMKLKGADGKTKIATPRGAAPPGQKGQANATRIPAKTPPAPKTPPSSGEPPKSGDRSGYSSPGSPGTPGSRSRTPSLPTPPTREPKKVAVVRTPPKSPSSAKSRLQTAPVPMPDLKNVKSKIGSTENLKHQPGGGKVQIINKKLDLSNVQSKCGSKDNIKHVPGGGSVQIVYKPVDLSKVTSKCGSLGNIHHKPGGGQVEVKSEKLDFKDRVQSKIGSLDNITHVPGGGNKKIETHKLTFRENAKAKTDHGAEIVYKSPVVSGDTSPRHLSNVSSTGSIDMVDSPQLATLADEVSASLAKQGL
Series [3] is described as follows: Drug uptake in Sprague-Dawley rat brain at 50 mg/kg, po after 3 hrs by LC-MS/MS analysis. Format: ADME, organism-based. The following applies: read-out: Drug uptake. The essentials:
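Brains collected from SD rats 3 h after a 50 mg/kg oral dose; tissue drug concentration measured per g tissue. Mean ± SD, n = 3.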

The nature of series [4]: Cmax in Sprague-Dawley rat at 50 mg/kg, po after 30 mins by LC-MS/MS analysis. More on the design: dose 50 mg/kg, route oral. As to conditions: in vivo. The format is ADME, organism-based. The essentials: (§1)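 SD rats dosed orally at 50 mg/kg; plasma drug levels followed up to 3 h. Mean ± SD, n = 3.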
In series [5] the test system is Mus musculus. The experiment in a line: In vivo inhibition of human tau aggregation in JNPL3 human tau P301L transgenic mouse model assessed as reduction in amount of sarkosyl-insoluble tau in brain at 20 to 40 mg/kg/day, po for 4 weeks by ELISA. The format is functional, organism-based. A general note: In an ELISA, binding on a coated surface is turned into a signal by an enzyme label.

Series [6] in a line: Tmax in mouse. The format is ADME, organism-based. As to conditions: in vivo.
Series [7] can be described thus: Plasma concentration in Sprague-Dawley rat at 50 mg/kg, po after 3 hrs by LC-MS/MS analysis. The format is ADME, organism-based. The method in brief:
as §1

Series [8] in a line: Drug uptake in Sprague-Dawley rat plasma at 5 mg/kg, iv up to 3 hrs by LC-MS/MS analysis. The format is ADME, organism-based. The following applies: in vivo. The method in brief: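 SD rats given 5 mg/kg intravenously; plasma concentrations sampled up to 3 h post-dose. Mean ± SD, n = 3.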

With `COc1cc(/C=C/C(=O)CC(=O)/C=C/c2ccc(O)cc2OC)ccc1O`, the pIC50 in series [1] was 6.04; in series [2], 6.24.
Consider `COc1ccc(/C=C/C(=O)CC(=O)/C=C/c2ccc3cc[nH]c3c2)c(OC)c1`, for which the pIC50 in series [1] is 6.21; in series [2], 6.15.
Turning to `COc1ccc(/C=C/C(=O)CC(=O)/C=C/c2ccc(O)c(OC)c2)c(O)c1`, the figures for the pIC50 in series [1] and in series [2] were 6.03 and 5.85, respectively.
As for `COc1cc(/C=C/C(=O)CC(=O)/C=C/c2cccnc2)ccc1O`, the negative logarithm of the IC50 (pIC50) in series [1] and in series [2] was < 5.00 each time.
`COc1cc(/C=C/C(=O)CC(=O)/C=C/c2cccc(OC)c2O)ccc1O`: the values for the pIC50 in series [1] and in series [2] were 5.27 and 6.16, respectively.
As for `COc1cc(O)ccc1/C=C/C(=O)CC(=O)/C=C/c1ccc2cc[nH]c2c1`, the pIC50 is 6.28 in series [1] and 6.64 in series [2].
For `COc1ccc(O)c(/C=C/C(=O)CC(=O)/C=C/c2ccc(O)c(OC)c2)c1`, in that order: 5.74 and 6.04.
`CN(C)c1ccc2nc3ccc(=[N+](C)C)cc-3sc2c1` [METHYLENE BLUE ANHYDROUS] showed a pIC50 in series [1] of 6.30.
With `COc1cc(O)cc(/C=C/C(=O)CC(=O)/C=C/c2ccc(O)c(OC)c2)c1`, the pIC50 in series [1] is 5.96; in series [2] it was 6.49.
For `COc1cc(/C=C/C(=O)CC(=O)/C=C/c2ccc3cc[nH]c3c2)ccc1O`, in that order: 6.38 and 6.36.
For `COc1cc(/C=C/C(=O)CC(=O)/C=C/c2ccc(O)c(OC)c2)ccc1O` [CURCUMIN], in series [3], the concentration at 3 h was found to be 13 ng/g.
`COc1cc(/C=C/C(=O)CC(=O)/C=C/c2ccc3ccccc3c2)ccc1O`: the pIC50 is 6.23 in series [1] and 6.38 in series [2].
Consider `COc1cc(OCc2ccccc2)ccc1/C=C/C(=O)CC(=O)/C=C/c1ccc2cc[nH]c2c1`, for which the pIC50 is 5.27 in series [1] and 6.21 in series [2].
Consider `COc1cc(O)ccc1/C=C/C(=O)CC(=O)/C=C/c1ccc(O)cc1OC`, for which the figures for the pIC50 in series [1] and in series [2] were 5.34 and < 5.00, respectively.
As for `COc1cc(/C=C/C(=O)CC(=O)/C=C/c2c(O)cccc2OC)ccc1O`, the figures for the pIC50 in series [1] and in series [2] were 5.80 and 6.04, respectively.
For the compound `COc1cc(OCc2ccccn2)ccc1/C=C/C(=O)CC(=O)/C=C/c1ccc2cc[nH]c2c1`, the concentration at 3 h in series [3] is 1 ng/g. Also, the results for the pIC50 in series [1] and in series [2] were 6.33 and 6.48, respectively. This compound also came in with a Cmax in series [4] of 5.7 ng/mL.
`COc1cc(OCC2CCCO2)ccc1/C=C/C(=O)CC(=O)/C=C/c1ccc2cc[nH]c2c1` (stereo not drawn): the pIC50 in series [1] was 5.60; in series [2] it was 6.38.
For `COc1cc(/C=C/C(=O)CC(=O)/C=C/c2ccco2)ccc1O`, in that order: 6.12 and 5.70.
Take `COc1cc(/C=C/C(=O)CC(=O)/C=C/c2ccccc2)ccc1O`: the pIC50 was 5.66 in series [1] and 5.85 in series [2].
Consider `COc1cc(/C=C/C(=O)CC(=O)/C=C/c2ccc3c(c2)OCO3)ccc1O`, for which the pIC50 in series [1] was 5.43; in series [2], 5.92.
Take `COc1ccc(/C=C/C(=O)CC(=O)/C=C/c2ccc(O)c(OC)c2)cc1O`: the results for the pIC50 in series [1] and in series [2] were 5.68 and 6.28, respectively.
On to `COc1cc(OCc2ccccn2)ccc1/C=C/c1cc(/C=C/c2ccc3cc[nH]c3c2)[nH]n1`, for which the concentration at 3 h was found to be 276 ng/g in series [3] and 466 ng/mL in series [7]. Also, the results for the pIC50 in series [1] and in series [2] were 5.92 and 6.18, respectively. The inhibition entry in series [5] was “Active”. Further, the Tmax in series [6] amounted to 6 h. In addition, the Drug uptake entry in series [8] is “Active”.
With `COc1cc(/C=C/C(=O)CC(=O)/C=C/c2cc(O)ccc2OC)ccc1O`, the pIC50 in series [1] is 5.89; in series [2], 6.22.
Turning to `COc1cc(/C=C/C(=O)CC(=O)/C=C/c2cccc(O)c2OC)ccc1O`, the negative-log IC50 (pIC50) is 5.72 in series [1] and 6.15 in series [2].

A word on the pIC50: it is the negative decadic logarithm of the IC50, by convention in mol/L. As usually defined, the Cmax is the highest concentration seen after dosing. The Tmax is the time from dosing to the highest level.
